Most compounds without a hit are left out; they make up all but 2.3% or so of the library.
V1R ag counter: counter-screen for oxytocin receptor agonists: human V1a receptor agonists. 320,000 tested, 0.25% active. CHO-V1R cells, Fluo-8 calcium fluorescence, agonist mode; 0% DMSO, 100% 3 nM vasopressin. activation, % at 3 µM. AID 2797;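 active = activation above the mean activation of all tested compounds plus 3 SD, per screening run, cut at about 20% in these data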;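 also: signal is peak over basal fluorescence ratio across a 100 second FLIPR read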
TAAR1 agonist: human TAAR1 agonism; CHO RD-HGA16 TAAR1, Fluo-8 calcium fluorescence; vehicle wells 0%, saturating PEA agonist 100%; activation, % at 3 µM; 360,000 tested, 0.99% active;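 active = activation above the mean activation of all test compounds in the run plus 3 SD, cut at about 38% in these data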
Target sequence (Q96RJ0 whole entry, looked up): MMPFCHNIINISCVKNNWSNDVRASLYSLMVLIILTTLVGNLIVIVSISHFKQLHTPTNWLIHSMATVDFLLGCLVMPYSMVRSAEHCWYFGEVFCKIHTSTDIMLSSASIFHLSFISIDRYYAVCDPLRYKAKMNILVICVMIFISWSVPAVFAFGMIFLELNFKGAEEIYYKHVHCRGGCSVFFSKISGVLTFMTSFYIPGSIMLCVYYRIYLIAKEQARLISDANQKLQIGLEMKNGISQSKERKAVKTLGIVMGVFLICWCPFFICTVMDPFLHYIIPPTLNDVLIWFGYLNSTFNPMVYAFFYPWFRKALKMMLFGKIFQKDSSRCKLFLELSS
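test system = CHO RD-HGA16 cells carrying human TAAR1 plus Gα16 | schedule = 17-24 h seeding, 75 min 37 °C dye, 30 min RT | compound dosing = 3 µM single concentration | control set = DMSO and PEA EC100 | replicates = n 1 | signal = Fluo-8 fluorescence, 5 s baseline then 140 s kinetic read | measure = percent activation vs PEA EC100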
OXTR agonist: human OXTR agonism. 320,000 tested, 0.32% active. activation, % at 3 µM. P30559. CHO-OTR cells, Fluo-8 calcium fluorescence; normalized: DMSO 0%, oxytocin 100%;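 active = activation above the mean of all tested compounds plus 3 SD, cutoff set per screening run, cut at about 20% in these data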;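 also: peak over basal fluorescence ratio from a 100 s FLIPR kinetic read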
Target sequence (P30559 whole entry, looked up): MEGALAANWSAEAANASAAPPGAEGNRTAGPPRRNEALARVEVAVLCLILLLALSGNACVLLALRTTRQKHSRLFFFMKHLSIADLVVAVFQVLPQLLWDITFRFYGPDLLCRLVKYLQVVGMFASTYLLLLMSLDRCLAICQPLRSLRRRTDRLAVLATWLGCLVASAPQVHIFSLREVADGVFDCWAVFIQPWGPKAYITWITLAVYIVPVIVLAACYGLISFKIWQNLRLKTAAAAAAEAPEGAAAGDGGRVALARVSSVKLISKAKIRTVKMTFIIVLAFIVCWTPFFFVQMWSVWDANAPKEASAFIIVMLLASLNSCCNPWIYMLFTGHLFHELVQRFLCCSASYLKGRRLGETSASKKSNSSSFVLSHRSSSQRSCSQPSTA
TAAR1 antag: antagonists of human TAAR1; inhibition, % at 3 µM; 360,000 tested, 1.5% active; Q96RJ0; CHO RD-HGA16 TAAR1, Fluo-8 calcium fluorescence, antagonist; AID 624466;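 active = inhibition above a per-plate cutoff, the mean inhibition of test compounds on that plate plus 3 SD, cut at about 49% in these data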;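 also: 0% = DMSO plus EC80 beta-PEA response and 100% = DMSO alone without agonist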
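Test system: hTAAR1-expressing CHO RD-HGA16 cells, Gα16-coupled; Probe or stimulus: EC80 β-phenethylamine stimulus; Compound dosing: single nominal final test compound concentration of 3 µM; Timing: 140 s kinetic read after compound, 140 s after agonist; Signal: Fluo-8 calcium-sensitive fluorescence; Measure: % inhibition of agonist calcium response; Controls: DMSO and EC80 PEA controls.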
OXTR potentiate: potentiates the human oxytocin receptor response. P30559. CHO-OTR cells, Fluo-8 calcium fluorescence, potentiator mode; 0% = oxytocin EC15, 100% = EC100. 320,000 tested, 0.061% active. activation, % at 3 µM;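 active = activation above that plate's cutoff, the mean activation of tested compounds plus 3 SD, cut at about 6.6% in these data, passing the limit was not always enough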;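 also: 100% uses oxytocin at 75 nM as the full agonist control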
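System: human OTR in CHO cells; Also added: sub-maximal oxytocin, roughly EC15; Timing: compound 6 min at room temperature before oxytocin, 100 s read; Technique: Fluo-8 intracellular calcium fluorescence, ex 470-495, em 515-575 nm; Controls: oxytocin EC15 low and EC100 high; Replication: singlicate.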
TAAR1 ag conf: confirmation of human TAAR1 agonists. shares compounds with TAAR1 agonist. CHO RD-HGA16 TAAR1, Fluo-8 calcium fluorescence; scaled: DMSO 0%, maximal phenethylamine 100%. activation, % at 3 µM. 2,400 tested, 82% active. AID 651783;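 active = activation above a cutoff set at the run's mean compound activation plus 3 SD, cut at about 39% in these data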
Ga16 nonsel ag: counter-screen for TAAR1 agonists: nonselective agonists in parental cells | activation, % at 3 µM | AID 651787 | shares compounds with TAAR1 agonist | 2,400 tested, 50% active | CHO-Ga16 parental, Fluo-8 calcium fluorescence; normalized to maximal ATP response, DMSO zero;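 active = activation above the run cutoff, the mean activation over all tested wells plus 3 SD, cut at about 12% in these data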;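 also: 0% = DMSO wells and 100% = maximal ATP response on the peak over basal ratio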
TAAR1 desensitize: human TAAR1 agonist that also desensitizes the receptor; shares compounds with TAAR1 agonist; CHO RD-HGA16 hTAAR1, Fluo-8 calcium, beta-PEA response inhibition; inhibition, % at 3 µM; 2,400 tested, 46% active;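 active = inhibition above the run cutoff, the mean inhibition of all test compounds plus 3 SD, cut at about 49% in these data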;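 also: beta-PEA stimulus applied at its EC80; loss of beta-PEA calcium signal after compound pretreatment read as receptor desensitization; 0% = DMSO with beta-PEA at EC80 and 100% = DMSO alone without agonist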
Ga16 nonsel ant: nonselective Ga16 antagonist in TAAR1 agonist counter-screen; 2,400 tested, 39% active; AID 651952; shares compounds with TAAR1 agonist; inhibition, % at 3 µM; CHO-Ga16 ATP-induced calcium, Fluo-8 fluorescence;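 active = inhibition above the plate's mean compound inhibition plus 3 SD, computed per plate, cut at about 22% in these data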;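 also: 0% = EC80 ATP with DMSO and 100% = DMSO wells without ATP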
* hit, by the source's call; . = no result given.

SMILES | V1R ag counter | TAAR1 agonist | OXTR agonist | TAAR1 antag | OXTR potentiate | TAAR1 ag conf | Ga16 nonsel ag | TAAR1 desensitize | Ga16 nonsel ant
CCCCCCCCN1C(=O)[C@@H](CC(=O)NCCCCc2ccccc2)C[C@@]2(C(=O)OC)C1=C[C@H](C(C)(C)C)O[C@@H]2C | . | 10 | . | -18 | . | . | . | . | .
Cc1cc(N/N=C/c2ccccc2O)nc(N2CCOCC2)n1 | -1 | 43* | -2 | 42 | -11 | 66* | 2 | 82* | 17
CCCCCCCCN1C(=O)[C@@H](CC(=O)NCCc2ccccc2OC)C[C@@]2(C(=O)OC)C1=C[C@H](C(C)(C)C)O[C@@H]2C | . | 75* | . | 16 | . | 85* | 0 | 52* | 4
O=C(c1cc(-c2cccs2)nc2ccccc12)N1CCN(S(=O)(=O)c2ccccc2)CC1 | 4 | 23 | 4 | 48 | -9 | . | . | . | .
Nc1ccc(C#Cc2ccc3c(=O)c4ccccc4oc3c2)cc1 | 1 | 2 | 0 | 13 | -8 | . | . | . | .
CCOc1ccc(/C=C2/SC(=O)NC2=S)cc1 | 5 | -2 | 4 | 10 | -6 | . | . | . | .
CCCC(C(=O)NCCC(C)C)N(Cc1ccccc1)C(=O)c1snc(C(N)=O)c1N (centres undefined) | -1 | -2 | -2 | 21 | -14 | . | . | . | .
c1coc(CNc2nc(-c3cccs3)cs2)c1 | 0 | 0 | -1 | -5 | -4 | . | . | . | .
CCCC1=NN2C(=N)/C(=C\c3cc(C)n(Cc4ccccc4)c3C)C(=O)N=C2S1 | 43* | 117* | 48* | 101* | -18 | 111* | 96* | 106* | 100*
COc1ccccc1CCNC(=O)CCn1nc(C)c2c(C)n(-c3ccccc3)nc2c1=O | -1 | 58* | -1 | 7 | -4 | 71* | 0 | 27 | 9
O=c1[nH]ncc(N/N=C/c2ccccc2)c1Cl | -1 | 64* | -1 | 78* | -7 | 92* | 2 | 93* | -3
O=C(COC(=O)/C=C/c1ccc(Cl)cc1)Nc1ccccc1 | 5 | 62* | 1 | 44 | -6 | 15 | 2 | 6 | 6
ClC(/C=N/n1cnnc1)=C/c1ccccc1 | 3 | 76* | 7 | -7 | -5 | 62* | 30* | 8 | 17
COc1cc(OC)nc(Nc2nc(C(N)Cc3ccc(F)cc3)cs2)n1 (centres undefined) | . | 56* | . | 14 | . | 63* | 38* | 36 | 34*
CCOC(=O)C(NC(C)=O)(N1CCc2ccccc2C1)C(F)(F)F (centres undefined) | 0 | 103* | 0 | 93* | -6 | 108* | 4 | 98* | -1
CN1OC[C@@H]2CN(C(=S)Nc3ccc(C#N)cc3)[C@H](c3ccc(N4CCCCC4)cc3)C[C@@H]21 | . | 3 | . | -16 | . | . | . | . | .
S=C1NCN(CCc2ccccc2)CN1 | 1 | 87* | -1 | 14 | -10 | 101* | 22* | 46 | 0
COc1ccc(-c2nc3cc(C)c(Br)c(C)n3c2Cc2ccc(C)cc2)cc1OC | . | -1 | . | -32 | . | . | . | . | .
COC(=O)C1=C(C)N(Cc2ccc(C(F)(F)F)cc2)C(=NCc2ccccc2)NC1c1cccc(F)c1 (centres undefined) | . | 40* | . | 66* | . | 30 | 18* | 48 | 39*
CN1C(C(=O)NCCc2cccs2)CC2Cn3c(nc4ccccc43)C21 (centres undefined) | 0 | . | 0 | . | -2 | . | 0 | . | 2
Cc1ccc(C(=O)NNC(=S)NC(=O)COc2ccccc2)cc1 | 0 | 142* | 0 | 74* | -11 | 130* | 111* | 89* | 68*
O=C(Nc1ccc(Br)cc1)N1CCc2ccccc2C1 | 1 | 16 | -2 | 15 | -4 | . | . | . | .
O=C(CSc1nc2scc(-c3ccccc3)c2c(=O)[nH]1)NCCc1ccccc1 | 0 | 64* | 0 | 23 | -4 | 64* | 9 | 33 | 15
CN1CCN(c2ccc(S(=O)(=O)N3CCCCC3)cc2NC(=O)Cc2ccc(Cl)cc2)CC1 | 26* | 57* | 21* | 24 | -14 | 36 | 28* | 23 | 22*
COc1ccccc1CNC(=O)CCC1N=C2c3ccccc3N=C(SCC(=O)NCC3CCCO3)N2C1=O (centres undefined) | 0 | 2 | 0 | -16 | 1 | . | . | . | .
SMILES | V1R ag counter | TAAR1 agonist | OXTR agonist | TAAR1 antag | OXTR potentiate | TAAR1 ag conf | Ga16 nonsel ag | TAAR1 desensitize | Ga16 nonsel ant
Cc1cc(-c2ccccc2)nn1-c1nc2c(c(=O)[nH]c(=O)n2C)n1C | 2 | 1 | 0 | -22 | 1 | . | . | . | .
COc1cc(OC)cc(C(=O)NC(=S)NNC(=O)[C@H]2C[C@@H]2c2ccccc2)c1 | 2 | 174* | 23* | 107* | -16 | 113* | 102* | 89* | 65*
Cc1cccc(NC(=O)c2cccc(NC(=O)c3ccco3)c2)c1 | . | 8 | . | 22 | . | . | . | . | .
COc1cc(/C=c2\s/c(=C(/C#N)C(=O)N3CCCC3)n(-c3ccccc3)c2=O)ccc1O | 17 | 75* | 12 | 76* | -12 | 33 | 34* | 64* | 54*
CCN(C(=O)COC(=O)CCOc1cc(C)ccc1C)c1c(N)n(Cc2ccccc2)c(=O)[nH]c1=O | . | 1 | . | 5 | . | . | . | . | .
c1ccc(C[C@H]2CNCCN2CCCCC2CCCCC2)cc1 | 2 | 53* | 9 | 21 | -7 | 54* | 22* | 46 | 29*
O=C(Oc1cccc(Nc2ncnc3ccccc23)c1)c1cccnc1 | 9 | 11 | 9 | 31 | -28 | . | . | . | .
CCCCNC(=O)C1C(c2ccc(C(F)(F)F)cc2)=Nc2ccccc2N1C(=O)c1ccc2nc(C)[nH]c2c1 (centres undefined) | . | 0 | . | -3 | . | . | . | . | .
COC(=O)C1=C(C)N(Cc2cccc(C(F)(F)F)c2)C(=NCc2ccc3c(c2)OCO3)NC1c1cccc(C(F)(F)F)c1 (centres undefined) | . | 40* | . | 34 | . | 36 | 13* | 25 | 33*
Cc1ccc(N2CC(C(=O)Nc3ccc(S(=O)(=O)Nc4ncccn4)cc3)CC2=O)cc1C (centres undefined) | 0 | 0 | 0 | -10 | 3 | . | . | . | .

Source: PubChem
